Experimental data reported in ChEMBL document CHEMBL3632484, “Synthesis and preliminary biological evaluation of a small library of hybrid compounds based on Ugi isocyanide multicomponent reactions with a marine natural product scaffold” (Bioorg Med Chem Lett, 2015).
In brackets after ≈: the same amount, converted by molar mass.

Assays:
[1] = system: Mycobacterium tuberculosis; assay: Antimycobacterial activity against Mycobacterium tuberculosis H37Rv ATCC 27294 by microplate alamar blue assay; type: functional
Outline: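 Minimum inhibitory concentration by microplate Alamar blue assay against the H37Rv laboratory strain, reported in μg/mL as the mean of three experiments.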

Plasmodium falciparum = assay: Antiplasmodial activity against chloroquine-susceptible Plasmodium falciparum 3D7 infected in human O+ erythrocytes after 72 hrs by SYBR Green based parasite proliferation assay; type: functional, organism-based; conditions: 3D7, 72 h
Vero = assay: Cytotoxicity against African green monkey Vero cells; type: cell-based; conditions: Chlorocebus sabaeus
Outline: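 IC50 in mammalian Vero cells, reported in nM as the mean of three experiments.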

[2] = Selectivity index, ratio of IC50 for African green monkey Vero cells to IC50 for chloroquine-susceptible Plasmodium falciparum 3D7; type: toxicity, cell-based; conditions: read-out: Ratio IC50
Outline: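 Index calculated as Vero cell IC50 divided by the IC50 against chloroquine-susceptible P. falciparum 3D7. The 3D7 IC50 is the concentration giving 50% parasite survival, reported in nM as the mean ± standard error of three experiments.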

[3] = Antineuroinflammatory activity in LPS-primed rat neonatal microglia assessed as inhibition of PMA-stimulated release of O2- after 70 mins; type: functional
Outline: (§1)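 Rat microglia primed with E. coli LPS, then stimulated with PMA (1 μM) for 70 min. Release of superoxide (O2–) and of TXB2 is measured, and the IC50 is the concentration that inhibits release. Short-term viability is checked in parallel by LDH release (LDH50 = 50% of total cellular LDH). Data come from 1–4 independent experiments.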

[4] = Antineuroinflammatory activity in LPS-primed rat neonatal microglia assessed as inhibition of PMA-stimulated release of TXB2 after 70 mins; type: functional; outline: as §1
[5] = Cytotoxicity against rat neonatal microglia assessed as cell viability by lactate dehydrogenase release assay; conditions: read-out: LD50 (the source's name)
Outline: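 Rat microglia were primed with E. coli LPS and then stimulated with PMA (1 μM) for about 70 min. LDH release was measured as short-term viability. LDH50 is the concentration causing release of 50% of the total cellular LDH content. Data come from 1–4 independent experiments.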

Row | Structure (SMILES) | MIC [1] | IC50 (Plasmodium falciparum) | IC50 (Vero) | selectivity ratio [2] | IC50 [3] | IC50 [4] | CC50 [5]
1 | NNC(=O)c1ccncc1 [ISONIAZID] | 0.44 µg/mL (≈ 3.21 µM) |  |  |  |  |  | 
2 | [C-]#[N+][C@@]12CCC(=C)[C@H]3[C@H](CC(C)(C)NC(=O)CN(CCNc4ccnc5cc(Cl)ccc45)C(C)=O)C[C@H](C)[C@@H](CC[C@@H]1C)[C@@H]32 | 17.9 µg/mL (≈ 29 µM) | 0.0111 µM | 28.6 µM | 2570 | 1.7 µM | 0.8 µM | 5 µM
3 | [C-]#[N+][C@@]12CCC(=C)[C@H]3[C@H](CC(C)(C)NC(=O)CN(CCC(C)C)C(=O)c4ccncc4)C[C@H](C)[C@@H](CC[C@@H]1C)[C@@H]32 | 14.9 µg/mL (≈ 27.2 µM) | 0.0115 µM | 19.8 µM | 1720 | > 10 µM | 3 µM | > 10 µM
4 | [C-]#[N+]C(C)(C)C[C@@H]1C[C@H](C)[C@H]2CC[C@H](C)[C@@]3([N+]#[C-])CCC(=C)[C@@H]1[C@H]23 [DIISOCYANOAMPHILECTENE] | 3.2 µg/mL (≈ 9.86 µM) | 0.0012 µM | 99.7 µM | 83100 | > 10 µM | 0.23 µM | > 10 µM
5 | [C-]#[N+][C@@]12CCC(=C)[C@H]3[C@H](CC(C)(C)NC(=O)CNC(=O)c4ccncc4)C[C@H](C)[C@@H](CC[C@@H]1C)[C@@H]32 | 102 µg/mL (≈ 214 µM) | 0.0063 µM |  |  | > 10 µM | 1.1 µM | > 10 µM
6 | [C-]#[N+][C@@]12CCC(=C)[C@H]3[C@H](CC(C)(C)NC(=O)C(c4ccccc4)N(CCC(C)C)C(=O)c4ccncc4)C[C@H](C)[C@@H](CC[C@@H]1C)[C@@H]32 (mixture of isomers) | 56.4 µg/mL | 0.013 µM | 49.2 µM | 3780 | > 10 µM | 0.1 µM | > 10 µM
7 | [C-]#[N+][C@@]12CCC(=C)[C@H]3[C@H](CC(C)(C)NC(=O)CN(CCNc4ccnc5cc(Cl)ccc45)C(=O)c4ccncc4)C[C@H](C)[C@@H](CC[C@@H]1C)[C@@H]32 | 52 µg/mL (≈ 76.3 µM) | 0.0036 µM | 25.8 µM | 7150 | 5 µM | 0.9 µM | 5 µM
